Experimental data published in ChEMBL document CHEMBL5712071, “BET bromodomain protein inhibition is a therapeutic option for medulloblastoma” (Oncotarget, 2013).
Activity calls are given as the source filed them. The calls are words filed in the database; no cut-off is given here.

Legend:
[1] = tested on: Daoy; test: Anti-proliferative activity against human Daoy cells assessed as reduction in cell viability incubated for 120 hrs by MTT assay; type: functional, cell-based
How it was run: (§1)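 Cells seeded in triplicate at 2 × 10^3 per well and allowed to adhere for 24h. JQ1 was given as serial dilutions in full medium, 1nM-6µM, from a 10 mM DMSO stock. Viability was read by MTT at each time point and IC50 derived from dose-response curves. Culture media were RPMI 1640/10% FCS for HD-MB3 (plus 1% NEAA), ONS-76, Daoy and UW-228, and EMEM/10% FCS for D-283 and D-341.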

[2] = tested on: HD-MB03; test: Anti-proliferative activity against human HD-MB03 cells assessed as reduction in cell viability incubated for 96 hrs by MTT assay; type: functional, cell-based; conditions: HD-MB03, 96 h; how it was run: as §1
[3] = tested on: ONS-76; test: Anti-proliferative activity against human ONS-76 cells assessed as reduction in cell viability incubated for 72 hrs by MTT assay; type: functional, cell-based; conditions: ONS-76, 72 h; how it was run: as §1
[4] = tested on: Daoy; test: Anti-proliferative activity against human Daoy cells assessed as reduction in cell viability incubated for 48 hrs by MTT assay; type: functional, cell-based; how it was run: as §1
[5] = tested on: Daoy; test: Anti-proliferative activity against human Daoy cells assessed as reduction in cell viability incubated for 72 hrs by MTT assay; type: functional, cell-based; how it was run: as §1
[6] = tested on: Daoy; test: Anti-proliferative activity against human Daoy cells assessed as reduction in cell viability incubated for 96 hrs by MTT assay; type: functional, cell-based; how it was run: as §1
[7] = tested on: UW228; test: Anti-proliferative activity against human UW228 cells assessed as reduction in cell viability incubated for 72 hrs by MTT assay; type: functional, cell-based; conditions: UW228, 72 h; how it was run: as §1
[8] = tested on: D283 Med; test: Anti-proliferative activity against human D283 cells assessed as reduction in cell viability incubated for 120 hrs by MTT assay; type: functional, cell-based; how it was run: as §1
[9] = tested on: D283 Med; test: Induction of apoptosis in human D283 cells assessed as increase in population of cells in sub-G1 phase at 500 nM incubated for 72 hrs by ELISA; type: functional, cell-based
[10] = tested on: UW228; test: Induction of apoptosis in human UW228 cells assessed as increase in population of cells in sub-G1 phase at 500 nM incubated for 72 hrs by ELISA; type: functional, cell-based
How it was run: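 Cell death ELISA on ONS-76 or UW-228 cells seeded 2 × 10^3 per well in triplicate and allowed 24h to adhere. Treated with 500 nM JQ1 or DMSO for 72h, then apoptotic cell death measured by Cell Death Detection ELISA per kit protocol. Experiments repeated at least 3 times.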

[11] = tested on: HD-MB03; test: Induction of apoptosis in human HD-MB03 cells assessed as increase in population of cells in sub-G1 phase at 500 nM incubated for 72 hrs by ELISA; type: functional, cell-based
[12] = tested on: D341 cell line; test: Induction of apoptosis in human D341 cells assessed as increase in population of cells in G1 phase at 500 nM incubated for 72 hrs by flow cytometry; type: functional, cell-based
How it was run: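 Cells were cultured with 500 nM JQ1 or DMSO control, trypsinised and washed 3 times in PBS. DNA was stained with propidium iodide for 15 min and DNA content analysed by flow cytometry to give G1 and sub-G1 fractions.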

[13] = tested on: UW228; test: Induction of senescence in human UW228 cells assessed as increase in population of cells in G1 phase at 500 nM incubated for 72 hrs by fluorometric SA-beta-gal activity assay; type: functional, cell-based
How it was run: (§2)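 Senescence read as fluorometric SA-β-gal activity. Cells seeded 2 × 10^3 per well in triplicate and allowed 24h to adhere, then exposed to 500 nM JQ1 or DMSO control for 72h. Assayed per kit protocol. Experiments repeated at least 3 times.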

[14] = tested on: D341 cell line; test: Induction of senescence in human D341 cells assessed as increase in population of cells in G1 phase at 500 nM incubated for 72 hrs by fluorometric SA-beta-gal activity assay; type: functional, cell-based; how it was run: as §2
[15] = tested on: HD-MB03; test: Antiproliferative activity against human HD-MB03 cells at 500 nM incubated for 72 hrs by BrdU ELISA method; type: functional, cell-based
How it was run: (§3)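 Cells seeded in triplicate at 2 × 10^3 per well with 24h adherence, then treated with 500 nM JQ1 or DMSO control for 72h. Proliferation was measured by BrdU incorporation ELISA. Experiments were run independently at least 3 times.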

[16] = tested on: D341 cell line; test: Antiproliferative activity against human D341 cells at 500 nM incubated for 72 hrs by BrdU ELISA method; type: functional, cell-based; how it was run: as §3
[17] = tested on: HD-MB03; test: Anti-proliferative activity against human HD-MB03 cells expressing dominant-negative TP53 mutant assessed as reduction in cell viability at 1 to 6000 nM incubated for 72 hrs by MTT assay; type: functional, cell-based; conditions: dose 1-6000 nM
How it was run: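 HD-MB3 was stably transfected with pMSCV-puro-p53DD and selected in 2 μg/mL puromycin. Cells were seeded in triplicate at 2 × 10^3 per well with 24h adherence, then exposed to serially diluted JQ1 in full medium for 72h. Viability was read by MTT.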

[18] = tested on: HD-MB03; test: Antitumor activity against human HD-MB03 cells xenografted in female athymic (nu/nu) mouse assessed as reduction in tumor volume at 50 mg/kg, ip measured form days 4 to 14 days relative to untreated control; type: functional, organism-based; conditions: time 4-14 day
How it was run: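 Female athymic nu/nu mice, 4 weeks old, received 2 × 10^7 HD-MB3 cells in Matrigel subcutaneously in the left flank. At 150–200 mm3 they were randomised, n=7 per group, to JQ1 50 mg/kg ip daily or vehicle for 28 days or until tumours exceeded 1000 mm3. Calipers were used, with volume = (breadth × length × height)/2. Time to 1000 mm3 was analysed by Kaplan-Meier.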

[19] = tested on: HD-MB03; test: Inhibition of BRD4 female athymic (nu/nu) mouse xenografted with human HD-MB03 cells as reduction in MYC protein expression in tumor at 50 mg/kg, ip administered at 0, 12, 24 and 36 hrs over 2-day course by Western blot analysis; type: functional, organism-based
How it was run: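 Same flank HD-MB3 xenografts in female nu/nu mice. Given 4 i.p. doses of JQ1 50 mg/kg (or DMSO) at 0, 12, 24 and 36h; tumours excised 4h after the last dose and snap-frozen. MYC measured by RT-PCR (mean ± S.D.) or western blot with β-actin loading control, 3 tumours per group.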

[20] = tested on: Mus musculus; test: […] of cell proliferation in female athymic (nu/nu) mouse xenografted with human HD-MB03 cells as reduction in number of proliferating cells in tumor at 50 mg/kg, ip administered at 0, 12, 24 and 36 hrs over 2-day course by immunostaining and hematoxylin-eosin staining; type: functional, organism-based
How it was run: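 HD-MB3 cells in Matrigel (2 × 10^7) injected subcutaneously into the left flank of 4-week-old female nu/nu mice. Given JQ1 50 mg/kg i.p. or DMSO vehicle at 0, 12, 24 and 36h; killed 4h after the last dose. Fixed 5 µm tumour sections underwent pH 6.0 retrieval and Ki67 (1:25) immunostaining with H&E; positive cells quantified, 3 tumours per group.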

[21] = biological target: Bromodomain-containing protein 4 (Homo sapiens) (UniProt O60885); conditions: HD-MB03, dose 500.0 nM, time 24.0 hrs
[22] = biological target: Bromodomain-containing protein 4 (Homo sapiens) (UniProt O60885); conditions: UW228, dose 500.0 nM, time 24.0 hrs
[23] = biological target: Bromodomain-containing protein 4 (Homo sapiens) (UniProt O60885); conditions: HD-MB03, dose 500.0 nM, time 6-24 hrs

Cc1sc2c(c1C)C(c1ccc(Cl)cc1)=N[C@@H](CC(=O)OC(C)(C)C)c1nnc(C)n1-2
IC50 [1]: 544 nM
IC50 [2]: 172 nM
IC50 [3]: 87 nM
IC50 [4]: > 1000 nM
IC50 [5]: > 1000 nM
IC50 [6]: > 1000 nM
IC50 [7]: > 1000 nM
IC50 [8]: 316 nM
Activity [9]: Active
Activity [10]: Active
Activity [11]: Active
Activity [12]: Active
Activity [13]: Active
Activity [14]: Active
Activity [15]: Active
Activity [16]: Active
Activity [17]: inactive
Activity [18]: Active
inhibition [19]: Active
Activity [20]: Active
inhibition [21]: > 80%
inhibition [22]: Active
inhibition [23]: Active
